Laboratory results from ChEMBL document CHEMBL1124764, “Cytotoxicity and antitumor activity of some tetrahedral bis(diphosphino)gold(I) chelates” (J Med Chem, 1990).

Key:
B16 [1] = experiment: In vitro concentration which inhibits cloning efficiency of B16 melanoma cells by 50% on a 2-h exposure was determined.; format: functional, cell-based, Mus musculus
Procedure, shortened: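 Clonogenic assay with B16 melanoma cells grown in monolayer culture. Cells were exposed to drug for 2 h, either in medium containing 10% fetal calf serum or in serum-free medium, and then cloned. IC50 is the concentration cutting cloning efficiency by 50%.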

P388 [2] = experiment: In vivo maximum increase in lifespan produced in mice bearing ip P388 leukemia; format: functional, organism-based; conditions: Mus musculus
Procedure, shortened: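 B6D2F1 mice were inoculated ip with 10⁶ P388 leukemia cells. Complexes in DMA or ethanol plus saline (Cremophor-EL if precipitating) were given ip in 0.5 mL on days 1–5, starting 24 h after inoculation, at five log-spaced doses. Untreated and cisplatin controls were included. Mice were monitored daily for 45 days. ILS = % increase in median survival versus untreated controls, at MTD; >30% counted as active.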

P388 [3] = experiment: In vivo maximally tolerated dose for B6D2F1 mice on an ip P388 leukemia every day for 5 days regimen; format: functional, organism-based; conditions: Mus musculus
Procedure, shortened: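 B6D2F1 mice inoculated ip with 10⁶ P388 leukemia cells. Complex in DMA or ethanol plus saline, with Cremophor-EL if needed, 0.5 mL, freshly made. Given ip days 1–5 starting 24 h after inoculation, at five log-spaced doses to find the MTD. Groups of six; untreated and cisplatin controls. Mortality checked daily for 45 days; end points MST and ILS.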

M5076 = experiment: In vivo maximum increase in lifespan produced in mice bearing M5076 reticulum cell sarcoma implanted tumor; format: functional; conditions: Mus musculus
Procedure, shortened: (§1)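 M5076 sarcoma or B16 melanoma was maintained by serial transplantation in syngeneic mice and implanted ip. B6D2F1 mice received complexes ip daily for 10 days at five log-spaced doses encompassing the MTD. Activity was scored as increase in median lifespan versus untreated controls, at MTD; >25% ILS counted as active.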

Mus musculus = experiment: In vivo maximally tolerated dose for B6D2F mice on an every day ip for 10 days regimen.; format: functional, organism-based
Procedure, shortened: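 B6D2F1 mice with ip-implanted M5076 reticulum cell sarcoma or B16 melanoma, kept by serial transplant in syngeneic mice. Complex dissolved in minimal DMA or ethanol plus equal saline, with Cremophor-EL if it precipitated. Made just before use and given ip daily for 10 days at five log-spaced doses spanning the MTD. Activity judged by median lifespan prolongation.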

[4] = (§2) In vivo maximum increase in lifespan produced in mice bearing ip B16 melanoma implanted tumor; format: organism-based; procedure, shortened: as §1
B16 [5] = experiment: as §2; format: functional, organism-based; conditions: Mus musculus; procedure, shortened: as §1

Substance: Bis [1,2-bis(diphenylphosphino)propane] gold (I) Chloride [listing 1 of 2 here]
- IC50 (B16 [1]): 0.6 µM

Substance: Bis [1,2-bis[bis(5-H-dibenzophospholyl)ethane] gold (I) Nitrate
- ILS (P388 [2]): 61%
- MTD (uM day-1 kg-1) (P388 [3]): 4

Substance: Bis [(1-diphenylphosphino, 2-diethyl) ethane] gold (I) Chloride [listing 1 of 2 here]
- IC50 (B16 [1]): 5 µM

Substance: Bis [1,2-bis(diphenylphosphino)ethane] gold (I) Nitrate [listing 1 of 2 here]
- IC50 (B16 [1]): 4 µM

Substance: Bis [(1-diphenylphosphino, 2-diethyl) ethane] gold (I) Chloride [listing 2 of 2 here]
- ILS (P388 [2]): 54%
- ILS (M5076): 46%
- MTD (uM day-1 kg-1) (P388 [3]): 4
- MTD (uM day-1 kg-1) (Mus musculus): 2

Substance: Bis [1,2-bis(dipyridine-2-ylphosphino)ethane] gold (I) Chloride Hydrate; chloride
- ILS (P388 [2]): 75%
- MTD (uM day-1 kg-1) (P388 [3]): 8
- ILS [4]: 43%
- MTD (uM day-1 kg-1) (Mus musculus): 8

Substance: Bis [1,2-bis(diphenylphosphino)propane] gold (I) Chloride [listing 2 of 2 here]
- ILS (P388 [2]): 89%
- ILS (M5076): 116%
- MTD (uM day-1 kg-1) (P388 [3]): 3
- ILS [4]: 34%
- MTD (uM day-1 kg-1) (Mus musculus): 2

Substance: Bis [1,2-bis(diphenylphosphino)ethane] gold (I) Chloride Hydrate [listing 1 of 2 here]
- ILS (P388 [2]): 83%
- ILS (B16 [5]): 38%
- ILS (M5076): 57%
- MTD (uM day-1 kg-1) (P388 [3]): 3
- MTD (uM day-1 kg-1) (Mus musculus): 2

Substance: Bis [1,2-bis(diphenylphosphino)ethane] gold (I) Nitrate [listing 2 of 2 here]
- ILS (P388 [2]): 90%
- MTD (uM day-1 kg-1) (P388 [3]): 3

Substance: Bis [1,2-bis(diphenylphosphino)ethane] gold (I) Iodide Hydrate
- ILS (P388 [2]): 150%
- ILS (M5076): 52%
- MTD (uM day-1 kg-1) (P388 [3]): 2
- MTD (uM day-1 kg-1) (Mus musculus): 2

Substance: Bis [1,2-bis(diphenylphosphino)ethane] gold (I) Methanesulfonate
- ILS (P388 [2]): 81%
- MTD (uM day-1 kg-1) (P388 [3]): 2

Substance: Bis [1,2-bis(diphenylphosphino)ethane] gold (I) 2-hydroxy-1-ethane sulphonate
- ILS (P388 [2]): 78%
- MTD (uM day-1 kg-1) (P388 [3]): 2

Substance: CISPLATIN
- ILS (P388 [2]): 125%
- ILS (M5076): 103%
- MTD (uM day-1 kg-1) (P388 [3]): 7
- ILS [4]: 75%
- MTD (uM day-1 kg-1) (Mus musculus): 5

Substance: Bis [1,2-bis(diphenylphosphino)ethene] gold (I) Chloride [listing 1 of 2 here]
- ILS (P388 [2]): 92%
- ILS (M5076): 69%
- MTD (uM day-1 kg-1) (P388 [3]): 2
- ILS [4]: 35%
- MTD (uM day-1 kg-1) (Mus musculus): 2

Substance: Bis [1,2-bis[bis(4-fluorophenyl)phosphino)ethane] gold (I) Chloride
- ILS (P388 [2]): 50%
- MTD (uM day-1 kg-1) (P388 [3]): 3

Substance: Bis [1,2-bis(diphenylphosphino)ethane] gold (I) Chloride Hydrate [listing 2 of 2 here]
- IC50 (B16 [1]): 4.5 µM

Substance: Bis [1,2-bis(diphenylphosphino)ethene] gold (I) Chloride [listing 2 of 2 here]
- IC50 (B16 [1]): 2 µM

Substance: Bis [1,2-bis[bis(3-fluorophenyl)phosphino)ethane] gold (I) Chloride
- ILS (P388 [2]): 55%
- MTD (uM day-1 kg-1) (P388 [3]): 10

Substance: Bis [1-dipphenyl,2-phenylmethylphosphino)ethane] gold (I) Chloride Hydrate; chloride
- ILS (P388 [2]): 65%
- MTD (uM day-1 kg-1) (P388 [3]): 3
- MTD (uM day-1 kg-1) (Mus musculus): 2

Substance: Bis [1,2-bis(dipyridine-4-ylphosphino)ethane] gold (I) Chloride Hydrate; chloride
- MTD (uM day-1 kg-1) (P388 [3]): 6
- MTD (uM day-1 kg-1) (Mus musculus): 4

Substance: Bis [1,2-bis(diphenylphosphino)ethane] gold (I) Bromide Hydrate
- ILS (P388 [2]): 83%
- MTD (uM day-1 kg-1) (P388 [3]): 2
